In brackets after ≈: the same amount, converted by molar mass. Activity calls are given as the source filed them. The calls are words filed in the database; no cut-off is given here. Bounds are passed on as bounds.

The subject of assay [1] is Candida albicans. Briefly: Antifungal activity against fluconazole-sensitive Candida albicans 9770 assessed as inhibition of fungal growth. The class given is functional.
The test system of assay [2] is Cryptococcus neoformans. The experiment in a line: Downregulation of CAP10 gene expression in Cryptococcus neoformans H99 at 2 ug/ml measured after 24 hrs by qRT-PCR analysis. Format: functional. To be noted: dose 2.0 µg/ml. The method, boiled down:
(§1)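 Exponential-phase C. neoformans H99 inoculated into 50 mL YPD with compound. Incubated 35 °C for 24 h, then cultures ground in liquid nitrogen for RNA isolation. Transcript levels of capsule-associated genes quantified by RT-qPCR. Three independent experiments, mean ± SD, t-test.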

The subject of assay [3] is Candida tropicalis. The experiment in a line: Antifungal activity against fluconazole-resistant Candida tropicalis 5008 assessed as inhibition of cell proliferation at 32 ug/ml measured for 48 hrs by time growth curve assay. The class given is functional, organism-based. To be noted: dose 32.0 µg/ml. The method in brief: (§2)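 Exponential-phase cells from YEPD resuspended in 3 mL fresh RPMI 1640 at 1 × 10⁵ cells/mL (C. tropicalis 5008) or 1 × 10⁶ cells/mL (C. neoformans H99). Compound at several concentrations; cultures shaken at 240 rpm, 30 °C. Growth read as OD₆₃₀ at 0, 6, 12, 24, 36 and 48 h. Done in triplicate.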

Assay [4] deals with Candida tropicalis. Briefly: microbe, parasite or virus in culture. Format: functional. To be noted: 3890, time 48 hrs.
Assay [5] relates to Candida tropicalis. The experiment in a line: microbe, parasite or virus in culture. To be noted: 5008, time 48 hrs. The class given is functional.
The test system of assay [6] is Candida tropicalis. Briefly: Downregulation of ERG11 mRNA expression in Candida tropicalis 5008 at 4 ug/ml measured after 24 hrs by qRT-PCR analysis. Format: functional. Particulars: dose 4.0 µg/ml. The method, boiled down:
(§3)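 Exponential-phase C. tropicalis 5008 inoculated into 10 mL YPD with compound at several concentrations, DMSO as blank control. Incubated 35 °C for 24 h. Total RNA isolated on columns and reverse-transcribed. Real-time RT-PCR with ACT1 as internal control. Mean of 3 independent assays ± SD.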

Assay [7] concerns Candida tropicalis. Briefly: Downregulation of MDR1 mRNA expression in Candida tropicalis 5008 at 4 ug/ml measured after 24 hrs by qRT-PCR analysis. The class given is functional. To be noted: dose 4.0 µg/ml. The method in brief:
as §3

Assay [8] relates to Cryptococcus neoformans. The experiment in a line: Downregulation of CAP59 gene expression in Cryptococcus neoformans H99 at 2 ug/ml measured after 24 hrs by qRT-PCR analysis. Particulars: dose 2.0 µg/ml. Format: functional. The method, boiled down: as §1
In assay [9] the test system is Cryptococcus neoformans. The experiment in a line: Antifungal activity against Cryptococcus neoformans H99 infected in ICR mouse model assessed as reduction in fungal burden in brain at 20 mg/kg, po administered once a day for 5 days. The class given is functional, organism-based. To be noted: time 5.0 day. The method, boiled down: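 Immunosuppression by intraperitoneal cyclophosphamide 24 h before infection. Infected on day 0 by intravenous 2 × 10⁵ CFU C. neoformans H99. Oral treatment once daily for 5 consecutive days, starting 24 h post infection; saline group as blank. Brains taken on day 6 and homogenized, dilutions plated on SDA at 35 °C for 48 h. Colonies counted for burden; groups compared by ANOVA.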

The subject of assay [10] is Candida tropicalis. Briefly: Antifungal activity against Candida tropicalis 5008 assessed as inhibition of fungal filamentation by measuring reduction in hyphae formation at 8 ug/ml incubated for 7 hrs by cell inverted imaging microscopic analysis. Format: functional, organism-based. Particulars: dose 8.0 µg/ml. The method in brief: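 C. tropicalis 5008 grown to exponential phase in YEPD, diluted to 1 × 10⁵ CFU/mL in spider medium and dosed at several concentrations, with an untreated group for comparison. Incubated 37 °C for 7 h. Cell morphology recorded on a live-cell inverted microscope.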

For assay [11], the system named is Cryptococcus neoformans. Briefly: Inhibition of biofilm formation in Cryptococcus neoformans H99 at 8 ug/ml incubated for 24 hrs by XTT reduction assay. The class given is functional, organism-based. To be noted: dose 8.0 µg/ml.
For assay [12], the system named is Candida albicans. Briefly: microbe, parasite or virus in culture. The class given is functional. To be noted: 4108.
Assay [13] has as its system Candida albicans. The experiment in a line: Antifungal activity against fluconazole-sensitive Candida albicans 10061 assessed as inhibition of fungal growth. Format: functional.
The test system of assay [14] is Candida albicans. Briefly: microbe, parasite or virus in culture. Format: functional. Particulars: 0304103.
In assay [15] the test system is Candida tropicalis. Briefly: Downregulation of CDR1 mRNA expression in Candida tropicalis 5008 at 4 ug/ml measured after 24 hrs by qRT-PCR analysis. To be noted: dose 4.0 µg/ml. The class given is functional. The method in brief: as §3
In assay [16] the test system is Cryptococcus neoformans. The experiment in a line: microbe, parasite or virus in culture. The class given is functional. Particulars: H99, time 72 hrs.
For assay [17], the system named is Cryptococcus neoformans. The experiment in a line: Antifungal activity against fluconazole-sensitive Cryptococcus neoformans H99 assessed as inhibition of cell proliferation at 2 to 8 ug/ml measured for 48 hrs by time growth curve assay. The class given is functional, organism-based. Particulars: dose 2-8 µg/ml. The method in brief:
as §2

Assay [18] concerns Candida albicans. Briefly: microbe, parasite or virus in culture. The class given is functional. Particulars: 7781.
Assay [19] concerns Cryptococcus neoformans. Briefly: Inhibition of capsule formation in Cryptococcus neoformans H99 assessed as reduction in capsule size at 50 ug/ml incubated for 24 hrs by laser scanning confocal microscopic analysis. Format: functional. Particulars: dose 50.0 µg/ml. The method, boiled down: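 Exponential-phase C. neoformans H99 from YEPD resuspended in PBS at 1 × 10⁷ cells/mL. Suspension placed in wells with FBS plus DMEM and compound at several concentrations; untreated group as control. Kept 24 h at 37 °C under 10% CO₂. Cells mixed with India ink and imaged by confocal microscopy at 63×, 10 random fields. Whole-cell and cell-body diameters measured to derive capsule size.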

In assay [20] the test system is Candida albicans. The experiment in a line: Antifungal activity against fluconazole-sensitive Candida albicans SC5314 assessed as inhibition of fungal growth. The class given is functional.

Consider `OC(Cn1cncn1)(Cn1cncn1)c1ccc(F)cc1F` [FLUCONAZOLE], for which the MIC80 in the assay on Candida albicans [1] is greater than 64 µg/mL; against Candida tropicalis [4], 0.5 µg/mL (≈ 1.63 µM); against Candida tropicalis [5], greater than 64 µg/mL; in the assay on Candida albicans [12], greater than 64 µg/mL; in the assay with Candida albicans [13], greater than 64 µg/mL; against Candida albicans [14], greater than 64 µg/mL. The MIC80 was 2 µg/mL (≈ 6.53 µM) in the assay with Cryptococcus neoformans [16], greater than 64 µg/mL against Candida albicans [18] and 0.5 µg/mL (≈ 1.63 µM) in the assay with Candida albicans [20]. Besides, the inhibition result in the assay on Cryptococcus neoformans [2] and with Cryptococcus neoformans [8] was “inactive” in each case. The outcome with Candida tropicalis [3], in the assay on Cryptococcus neoformans [9], in the assay on Candida tropicalis [10] and in the assay on Cryptococcus neoformans [17] was Active. For the same compound, the inhibition result with Candida tropicalis [6], with Candida tropicalis [7], in the assay with Cryptococcus neoformans [11], in the assay on Candida tropicalis [15] and in the assay with Cryptococcus neoformans [19] was “Active” throughout.

The record behind these values is ChEMBL document CHEMBL4842325, “Lanosterol 14α-demethylase (CYP51)/histone deacetylase (HDAC) dual inhibitors for treatment of Candida tropicalis and Cryptococcus neoformans infections” (Eur J Med Chem, 2021).
